Data on 13 molecules can be found in paper PMC3544189 (ACS medicinal chemistry letters, 2012).

Assay [1] relates to chymotrypsin-like activity of human 20S proteasome. In kind it is biochemical. Conditions: for Proteasome activation (in words): chymotrypsin-like activity, absence of PA28. In short, it runs like this: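 Without PA28, proteasome was exposed to test compound. Chymotrypsin-like activity was followed by cleavage of the fluorogenic substrate Suc-LLVY-AMC, read in relative fluorescence units against a proteasome-plus-substrate background. EC50 was the concentration raising activity to 50% of its maximum level. Values are mean ± SD of three independent experiments.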

For assay [2], the system named is chymotrypsin-like proteasome activity (20S proteasome + PA28). The assay is described as follows: Inhibition of chymotrypsin-like proteasome activity in the presence of PA28. In kind it is biochemical, human. The procedure, abridged: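 The proteasome was activated by the cellular activator PA28 and then exposed to test compound. Chymotrypsin-like activity was read by Suc-LLVY-AMC fluorescence, with proteasome plus substrate as background. IC50 was the concentration inhibiting PA28-present chymotrypsin-like activity by 50%. Values are mean ± SD of three independent experiments.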

For assay [3], the system named is proteasome. Particulars: cited from earlier work.
Assay [4] deals with PA28-activated proteasome. The experiment in a line: Inhibition of PA28-activated proteasome by Aβ1-42. Conditions: PA28 1.8 μg/ml. In kind it is biochemical.
Assay [5] deals with PA28-activated proteasome inhibited by Aβ1-42. The assay is described as follows: Antagonism of Aβ1-42 inhibition of PA28-activated proteasome by compound 2. Type of assay: biochemical. Conditions: compound 2 at 14, 28, 56 μM; Aβ1-42 10 μg/ml; PA28 1.8 μg/ml.
Assay [6] relates to proteasome. Particulars: cited from earlier work. This is another data set of the same source.
The test system of assay [7] is proteasome. Particulars: cited from earlier work. The source holds these as a separate data set.

Entries after “also recorded” stand apart in the source; their conditions may differ.

`COC(=O)CC[C@@H](C)[C@H]1CC[C@H]2[C@@H]3CC[C@@H]4C[C@@H](NC(=O)CCCCCC(=O)O)CC[C@]4(C)[C@H]3CC[C@]12C` [Compound 7]: the “Proteasome activation (in words)” value in assay [1] was “did not activate the proteasome”. For the same molecule, the “Proteasome inhibition (in words)” value in assay [2] was “inhibited the proteasome”. Consider `CN(C)c1ccc2nc3ccc(=[N+](C)C)cc-3sc2c1` [methylene blue], for which, in the assay on proteasome [3], the “Enhancement of proteasome activity (in words)” value is “slightly enhance proteasome activity”. `COC(=O)CC[C@@H](C)[C@H]1CC[C@H]2[C@@H]3CC[C@@H]4C[C@H](NC(=O)CCCCCC(=O)O)CC[C@]4(C)[C@H]3CC[C@]12C` [Compound 6]: in assay [1] (C3 amide versus C3 ester), the “Increase of proteasome activation activity relative to compound 2” value is recorded as “approximately two-fold”. As to `COC(=O)CC[C@@H](C)[C@H]1CC[C@H]2[C@@H]3CC[C@@H]4C[C@@H](OC(=O)CCCCCC(=O)O)CC[C@]4(C)[C@H]3CC[C@]12C` [Compound 5], the “Proteasome activation (in words)” value in assay [1] is given as “did not activate the proteasome”. Further, in assay [2], the “Proteasome inhibition (in words)” value is “inhibited the proteasome”. Take `CCOC(=O)CC[C@@H](C)[C@H]1CC[C@H]2[C@@H]3CC[C@@H]4C[C@H](OC(=O)CCCCCC(=O)O)CC[C@]4(C)[C@H]3CC[C@]12C` [Compound 3]: the “Proteasome activation (in words)” value in assay [1] is “completely abrogated the proteasome activation activity”. Turning to `C[C@H](CCC(=O)O)[C@H]1CC[C@H]2[C@@H]3CC[C@@H]4C[C@H](O)CC[C@]4(C)[C@H]3CC[C@]12C` [Lithocholic acid, lithocholic acid, reference compound], the “Proteasome activation (in words)” value in assay [1] is reported as “did not activate the proteasome”. In assay [2], the “Proteasome inhibition (in words)” value is given as “weak proteasome inhibitor”. Turning to “Aβ1-42: amyloid beta peptide 1-42, the likely pathogenic form of Aβ”, the “Inhibition of PA28-activated proteasome (in words)” value in assay [4] is given as “inhibited the proteasome in a dose dependent manner”. With `CNC(=O)CC[C@@H](C)[C@H]1CC[C@H]2[C@@H]3CC[C@@H]4C[C@H](OC(=O)CCCCCC(=O)O)CC[C@]4(C)[C@H]3CC[C@]12C` [Compound 4], the “Proteasome activation (in words)” value in assay [1] was “completely abrogated the proteasome activation activity”.

`COC(=O)CC[C@@H](C)[C@H]1CC[C@H]2[C@@H]3CC[C@@H]4C[C@H](OC(=O)CCCCCC(=O)O)CC[C@]4(C)[C@H]3CC[C@]12C` [Compound 2, 3α-O-pimeloyl-lithocholic acid methyl ester]: in assay [1], the “Proteasome activation (in words)” value is reported as “active in proteasome activation”. Moreover, in assay [5], the “Antagonism of Aβ1-42-mediated proteasome inhibition (in words)” value is listed as “antagonized the Aβ1-42-mediated proteasome inhibition in a dose dependent manner; also recorded: potently antagonized; also recorded: completely reverse”. Also, the “Proteasome inhibition in previous study (in words)” value in the assay on proteasome [6] is “inactive in proteasome inhibition”. Take `C/C=C1/[C@H](O[C@@H]2O[C@H](CO)[C@@H](O)[C@H](O)[C@H]2O)OC=C(C(=O)OC)[C@H]1CC(=O)OCCc1ccc(O)c(O)c1` [Oleuropein, reference compound]: the “Proteasome activation (in words)” value in assay [1] is “did not show any significant activity; also recorded: did not activate the proteasome”. The “Proteasome activation over background proteasome activity” value in the assay with proteasome [7] (absence of cellular proteasome activators) is given as “approximately 1.5 fold”. The “Concentration reported to enhance proteasome activities in vitro” value with proteasome [7] is 0.5 µg/mL. As to `CCCCCCCCCCCCOS(=O)(=O)[O-].[Na+]` [SDS], the “Concentration reported for proteasome activation” value in the assay on proteasome [7] is given as 0.05%.

`COC(=O)CC[C@@H](C)[C@H]1CC[C@H]2[C@@H]3CC[C@@H]4C[C@@H](N)CC[C@]4(C)[C@H]3CC[C@]12C` [Compound 9, 3-β-amino-lithocholic acid methyl ester]: in assay [1], the “Proteasome activation (in words)” value was “did not activate the proteasome”. In assay [2], the “Proteasome inhibition (in words)” value is recorded as “inhibited the proteasome”. On to polylysine, for which, in the assay with proteasome [7], the “Concentration reported for proteasome activation” value was 1 mg/mL.
